In assay [1] the test system is K-Ras. As to conditions: Goebel and colleagues; cited from earlier work.
The target in assay [2] is T1, K-Ras (G12C) (Homo sapiens, UniProt P01116, G12C). Nature of the assay: MST binding of labeled nucleotide.
In assay [3] the target is T2, K-Ras (WT) (Homo sapiens, UniProt P01116). Description: MST binding of labeled nucleotide.
Assay [4] deals with T3, Rac-1 (Homo sapiens, UniProt P63000). Nature of the assay: MST binding of labeled nucleotide. The settings on record: read-out: MST GTP Kd.
Assay [5] deals with T4, K-Ras (G12D) (Homo sapiens, UniProt P01116, G12D). Description: SPA with [32P]GTP. In kind it is binding. An outline of the steps:
(§1)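 Saturation binding used [32P]GTP (3,000 Ci/mmol) at 2.5 nmol/L–10 µmol/L, with nonspecific signal defined by 800 mmol/L imidazole. Counts were converted to pmol, and Kd and Bmax fitted from bound versus free GTP. Three independent experiments, technical triplicates.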

Assay [6] addresses T5, K-Ras (Q61H) (Homo sapiens, UniProt P01116, Q61H). Description: MST binding of labeled nucleotide. As to conditions: read-out: MST GTP Kd.
Assay [7] deals with T2, K-Ras (WT). Nature of the assay: SPA with [32P]GTP. The class given is binding. An outline of the steps: as §1
The target in assay [8] is T2, K-Ras (WT). Nature of the assay: Filtration binding assay with α-[32P]GTP. An outline of the steps: (§2)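 Nucleotide-free His10-tagged K-Ras (residues 2–185) was expressed in E. coli and purified by Ni affinity and SEC. Varying protein amounts were incubated with α-[32P]GTP (2,594 Ci/mmol; 2.88 nmol/L final) for 5 min at 23°C in 100 µL. Samples were filtered through 0.45-µm MCE membranes, washed with ice-cold GTP-free assay buffer, and dried filters counted for dpm. Kd came from saturation binding and kon from a time course.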

Assay [9] concerns the target T5, K-Ras (Q61H). Description: SPA with [32P]GTP. In kind it is binding. In a few lines:
as §1

The target of assay [10] is T6, Rho-A (Homo sapiens, UniProt P61586). Nature of the assay: MST binding of labeled nucleotide. As to conditions: read-out: MST GTP Kd.
For assay [11], the system named is H-Ras. As to conditions: Feuerstein and colleagues; cited from earlier work.
The target in assay [12] is T3, Rac-1. Description: SPA with [32P]GTP. In kind it is binding. In a few lines:
as §1

Assay [13] has as its target T1, K-Ras (G12C). Description: SPA with [32P]GTP. In kind it is binding. An outline of the steps: as §1
Assay [14] has as its target T4, K-Ras (G12D). Nature of the assay: MST binding of labeled nucleotide. As to conditions: read-out: MST GTP Kd.
Assay [15] has as its target T4, K-Ras (G12D). Description: Filtration binding assay with α-[32P]GTP. An outline of the steps:
as §2

Assay [16] concerns the target T6, Rho-A. Description: SPA with [32P]GTP. In kind it is binding. An outline of the steps: as §1

T6 sequence (P61586 2-181): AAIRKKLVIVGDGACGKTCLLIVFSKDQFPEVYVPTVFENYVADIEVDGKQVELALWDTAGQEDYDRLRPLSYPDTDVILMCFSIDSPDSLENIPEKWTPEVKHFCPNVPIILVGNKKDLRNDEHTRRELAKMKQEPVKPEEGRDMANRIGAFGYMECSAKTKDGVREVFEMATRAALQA

For `Nc1nc2c(ncn2[C@@H]2O[C@H](COP(=O)(O)OP(=O)(O)O)[C@@H](O)[C@H]2O)c(=O)[nH]1` [GDP], in [1], the koff was 1.1e-05 s⁻¹. The association rate constant (kon) in [1] is 4.22e+06 M⁻¹ s⁻¹. Moreover, the figures for the Kd in [2] (read-out: MST GDP Kd) and in [3] (read-out: MST GDP Kd) were 360 ± 34 nM and 394 ± 54 nM, respectively.

As to `Nc1nc2c(ncn2[C@@H]2O[C@H](COP(=O)(O)OP(=O)(O)OP(=O)(O)O)[C@@H](O)[C@H]2O)c(=O)[nH]1` [GTP], the Kd in assay [4] was 166 ± 10 nM; in assay [5] (read-out: SPA GTP Kd) it was 280 ± 19 nM; in assay [6] it was 157 ± 21 nM; in [7] (read-out: SPA GTP Kd, K-Ras (WT)), 246 ± 19 nM; in [8] (read-out: Filtration assay GTP Kd, K-Ras (WT), 23°C), 228 ± 26 nM; in [2] (read-out: MST GTP Kd), 207 ± 46 nM. The Kd in assay [10] came out at 130 ± 5 nM; in assay [3] (read-out: MST GTP Kd, 23°C), 463 ± 23 nM; in [12] (read-out: SPA GTP Kd), 151 ± 14 nM; in [13] (read-out: SPA GTP Kd) it was 359 ± 35 nM; in assay [14] it was 244 ± 12 nM; in assay [15] (read-out: Filtration assay GTP Kd, K-Ras (G12D), 23°C), 345 ± 25 nM. The Kd in assay [16] (read-out: SPA GTP Kd) was found to be 129 ± 12 nM. Further, the “SPA Bmax (mol:mol)” value in assay [5] was 0.97 ± 0.01 mol:mol; in [7] (K-Ras (WT), molar binding stoichiometry of GTP to protein), 1.00 ± 0.01 mol:mol; in assay [9], 0.96 ± 0.02 mol:mol; in [12], 1.03 ± 0.02 mol:mol; in assay [13] it was 0.94 ± 0.02 mol:mol; in assay [16], 1.02 ± 0.02 mol:mol. The “kon by SPA” value in assay [7] (WT K-Ras) stood at 3.22e+08 M⁻¹ s⁻¹. Moreover, the “Filtration assay Bmax (mol:mol)” value in assay [8] (K-Ras (WT)) is recorded as 0.93 ± 0.03 mol:mol; in [15] (K-Ras (G12D)), 0.95 ± 0.02 mol:mol. For the same molecule, the “kon by filtration binding assay” value in [8] (K-Ras, time course study) was determined as 2.13e+08 M⁻¹ s⁻¹; in assay [15] (G12D K-Ras mutant, time course study) it was 2.49e+08 M⁻¹ s⁻¹. Also, in [11], the off-rate constant (koff) is 8e-05 s⁻¹. Also, the on-rate constant (kon) in assay [11] was 2.9e+06 M⁻¹ s⁻¹.

(Values after PMC12757722 (Molecular Cancer Therapeutics, 2025).)
